# Assay outcomes as filed in PubChem BioAssay.
# hERG rescue – shields human hERG channel from block by proarrhythmic agents; actives 0.51% (n = 310,000); activation (rescue from dofetilide block), less the hit threshold, % at 10 µM; Q12809; CHO-hERG, FluxOR thallium flux, dofetilide IC70 present;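 active = activation above the mean of controls blocked by dofetilide plus 5 SD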;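 note: thallium influx through hERG after potassium depolarization seen as dye fluorescence rise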
# KCNK9 block – inhibitors of human KCNK9 two-pore domain potassium channel. HEK293 KCNK9, FluxOR thallium flux fluorescence; stronger effect = lower value. B-score at 10 µM. actives 1.2% (n = 310,000);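 active = ratio B-score over 3 SD below the library mean, with starting fluorescence within 5 SD of its mean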;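 note: negative B-score means less thallium flux so channel inhibition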
# KCNQ1 block – human KCNQ1 channel inhibition | P51787 | CHO-K1 KCNQ1, FluxOR thallium flux fluorescence; stronger effect = higher value | B-score at 10 µM | actives 1.3% (n = 310,000) | AID 2642;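 active = compounds whose thallium flux B-score, printed positive for inhibition, exceeds three library SD while starting fluorescence stays within three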;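 note: channel opened by potassium depolarization with thallium stimulus after 20 min compound exposure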
# Cl transport mod – modulates chloride dependent transport by human KCC2. Q9H2X9. KCC2 cells, thallium flux FluoZin-2 fluorescence. B-score of Tl+ flux slope (higher = more flux/activation; lower = inhibition) at 10 µM. actives 2.2% (n = 190,000);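 active = thallium flux slope and its plate-corrected score both differing from the plate sample mean at a set confidence after two filtering rounds, in either direction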;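 note: slope of fluorescence scaled to starting intensity during 10 to 20 s after thallium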
# KCNQ1 act – potentiators or activators of human KCNQ1 potassium channel. CHO-K1 KCNQ1, thallium flux FluxOR fluorescence; stronger effect = higher value. P51787. actives 0.35% (n = 310,000). B-score at 10 µM;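 active = fluorescence ratio B-score, a plate-corrected score, at least three library SD, with initial intensity B-score within 5 SD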
#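 Test system: CHO-K1 cells stably expressing KCNQ1 / Medium: assay buffer / Also added: depolarizing K+/Tl+ stimulus, K2SO4 and Tl2SO4 each 12.5 mM in 5x stock / Incubation: 90 min dye loading and 20 min compound exposure, both at room temperature / Signal: thallium influx via FluxOR fluorescence, kinetic imaging / Evaluation: B score of baseline-normalized fluorescence ratio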
# KCNK3 block – human KCNK3 channel inhibition, primary screen | AID 602410 | actives 0.84% (n = 340,000) | B-score at 10 µM | CHO-KCNK3 thallium flux, FluxOR fluorescence; stronger effect = lower value;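 active = B-score under library mean minus 4 SD, starting fluorescence ratio at most library mean plus 5 SD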;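 note: more negative B-score means stronger inhibition of thallium flux through KCNK3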
# KCNK9 inh conf – human KCNK9 inhibitor confirmation; shares compounds with KCNK9 block; HEK293 KCNK9 cells, FluxOR thallium flux fluorescence; inhibition, % at 10 µM; actives 43% (n = 4,900);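 active = thallium signal inhibited by more than 5 SD of the compound-free buffer control wells, on both duplicate plates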;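 note: 0% = assay buffer control wells without compound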
# Kir2-1 spec – tests whether KCNK9 modulators also affect mouse Kir2.1; actives 4% (n = 4,900); inhibition, % at 10 µM; AID 492993; shares compounds with KCNK9 block; Kir2.1 cells, FluxOR thallium flux fluorescence;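 active = thallium signal drop more than 5 SD beyond the mean of the no-compound control wells, seen in both duplicate plates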;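 note: signal is fluorescence rise after thallium addition divided by baseline fluorescence; plate controls were assay buffer only for no effect and full block by chlorpromazine control for full effect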
# KCNK9 uninduced – second counter-screen for KCNK9 modulators: effect in non-induced cells; shares compounds with KCNK9 block; AID 492997; actives 40% (n = 4,900); non-induced KCNK9-HEK293, FluxOR thallium flux; inhibition, % at 10 µM;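 active = thallium signal drop beyond 5 SD of the untreated control mean, on both duplicate plates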;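 note: plate controls were buffer only IC0 wells for no effect and SID17386958 at its maximal inhibitory level for full effect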
# The depositor's hits bear a star; i = inactive; / = no result shown. This is a sample that favours compounds with a hit; in the whole collection about 4.1% have one here.
SMILES,hERG rescue,KCNK9 block,KCNQ1 block,Cl transport mod,KCNQ1 act,KCNK3 block,KCNK9 inh conf,Kir2-1 spec,KCNK9 uninduced
COc1ccc(Cl)cc1NC(=O)CN(C)C(=O)c1cccc2cccnc12,/,/,/,/,/,i,/,/,/
CCOCCn1c(SC(C)C(C)=O)nc2c1c(=O)[nH]c(=O)n2C (stereo not drawn),-9,i,i,-0.26,i,i,/,/,/
O=C(Nc1cccc(Cl)c1N1CCCC1)c1ccc(Br)o1,-16,-9.3*,i,/,i,i,28%*,i,32%*
COCCNC(=O)/C(C#N)=C1\N=C(NC(=O)c2cccs2)c2ccccc21,-2,i,i,/,i,i,/,/,/
CCC(c1nnnn1C(C)(C)C)N1CCN(c2cc(Cl)ccc2C)CC1 (stereo not drawn),-5,-9.9*,i,-0.14,i,-8.9*,49%*,i,47%*
CC1(C2CC2)NC(=O)N(CC(=O)Nc2ccccc2F)C1=O (stereo not drawn),/,/,/,/,/,i,/,/,/
COc1cccc(C2c3cc4c(cc3OC(C)(N3CCCC3)C2C)OCO4)c1O (stereo not drawn),/,/,/,/,/,i,/,/,/
COc1ccc2c(c1)-c1c(ssc1=S)C(C)(C)N2C(=O)CSC1=NCCS1,-11,-12*,i,/,i,i,46%*,i,38%*
CCn1nc([N+](=O)[O-])c(C(C#N)c2nc3cc(C(F)(F)F)ccc3s2)c(Cl)c1=O (stereo not drawn),-9,i,i,-5.7*,i,i,i,i,i
Cc1cc(C)c(C)c(S(=O)(=O)N2CCC(C(=O)NCCCN3CCOCC3)CC2)c1C,/,/,/,/,/,i,/,/,/
O=C(CSc1ccc(-c2ccc(F)cc2)nn1)NC1CCCCC1,-2,i,i,/,i,i,/,/,/
Cn1nnnc1Sc1ncnc2scc(-c3ccc(-c4ccccc4)cc3)c12,/,/,/,/,/,i,/,/,/
COc1ccc(NC(=O)C23CC4CC(C2)CC(c2ccc(C)cc2)(C4)C3)cc1,-12,i,i,-0.74,i,i,i,i,i
CC(C)CCn1c(=O)c2ccccc2n2c(CN(C)Cc3ccccc3)nnc12,-11,i,i,/,i,i,i,i,i
COC(=O)c1sc(-c2ccc(C(C)(C)C)cc2)cc1NC(=O)COCC(=O)O,-5,i,i,-0.7,i,i,/,/,/
COc1ccccc1CCC(=O)Nc1cccc(S(=O)(=O)N2CCOCC2)c1,-12,i,i,/,i,i,/,/,/
Cc1ccc(NC(=S)NCCC(c2ccccc2)c2ccccc2)c(C)c1,-11,i,i,0.47,i,i,/,/,/
Cc1cc(CNC(=O)COC(=O)C2CC3CCCC(C2)C3=O)cc(C)c1O (stereo not drawn),/,/,/,/,/,i,/,/,/
CCOc1cccc(N(C(=O)CNC(=O)c2ccco2)C(C(=O)NCC2CCCO2)c2ccccc2)c1 (stereo not drawn),-16,i,i,/,i,i,/,/,/
COc1ccc(CC(=O)Nc2c3c(nn2-c2ccccc2C)CS(=O)C3)cc1 (stereo not drawn),-6,i,i,-1.4,i,i,/,/,/
Cc1ccc(C)c(N2N=C(C(=O)Nc3cccc(S(=O)(=O)N4CCCCC4)c3)CCC2=O)c1,/,/,/,/,/,i,/,/,/
O=C(NCc1ccccc1)C1(c2ccccc2)CCN(S(=O)(=O)c2ccccc2)CC1,-3,i,i,/,i,i,i,i,i
O=C(COc1ccc2ccccc2c1Br)Nc1ccncc1,-4,i,i,/,i,i,/,/,/
C=CCN(c1ccccc1)S(=O)(=O)c1cccc(C(=O)OCC(=O)NC2CC2)c1,-8,i,i,-0.011,i,i,/,/,/
O=C(O)CN1C(=O)/C(=C\c2ccccc2OCc2ccc(Cl)cc2)SC1=S,-9,i,i,/,i,i,i,i,i
SMILES,hERG rescue,KCNK9 block,KCNQ1 block,Cl transport mod,KCNQ1 act,KCNK3 block,KCNK9 inh conf,Kir2-1 spec,KCNK9 uninduced
Cc1ccc(CN2C(=O)C(C)Nc3ncnc(N4CCN(c5ccccn5)CC4)c32)cc1 (stereo not drawn),-24,i,i,/,i,i,/,/,/
O=C(Nc1nnc(-c2ccc3c(c2)CCCC3)o1)c1ccccc1,-9,i,i,79*,33*,i,i,i,i
CNc1nnc(CSc2nc(C)cc(C)n2)s1,-5,i,i,1.9,i,i,36%*,i,i
CCc1sc(C(=O)N2CCc3cc(OC)c(OC)cc3C2CC(=O)O)cc1C (stereo not drawn),/,/,/,/,/,i,/,/,/
Cc1cccc(C)c1-n1nnnc1SCSc1nnnn1-c1c(C)cccc1C,-8,-13*,i,0.92,i,i,i,i,35%*
Cc1ccc(NC(=O)CNc2cccc(Br)c2)cc1S(=O)(=O)N1CCOCC1,/,/,/,/,/,i,/,/,/
O=C(OCC#CCSc1nnc(-c2ccc(Br)cc2)o1)c1cccs1,-9,-12*,i,0.46,i,i,i,i,40%*
Cc1cccc(NS(=O)(=O)c2cccc(C(=O)NCC(c3ccco3)N(C)C)c2)c1 (stereo not drawn),-17,i,i,/,i,i,/,/,/
O=C(/C=C/c1ccccc1)c1cc(Br)ccc(=O)c1O,12*,i,i,16*,22*,i,i,i,i
O=C(CCCSc1nc2sc3c(c2c(=O)[nH]1)CCC3)NCCCO,-2,i,i,/,i,i,/,/,/
Clc1cccc(OCCN2CCNCC2)c1,-9,i,i,-2.1,i,i,/,/,/
COC(=O)c1ccc(OC)c(CN2CCCN(Cc3ccc(F)cc3)S2(=O)=O)c1,-7,i,i,/,i,i,/,/,/
CC1C(=O)C(C)C(c2ccc([N+](=O)[O-])cc2)NC1c1ccc([N+](=O)[O-])cc1 (stereo not drawn),-14,i,i,0.43,i,i,/,/,/
C=CCN(c1ccccc1)S(=O)(=O)c1cccc(C(=O)NCC(c2cccs2)N2CCOCC2)c1 (stereo not drawn),-15,i,i,/,i,i,/,/,/
COc1ccc(CNC(=O)/C(C#N)=C2\N=C(NC(=O)c3cccs3)c3ccccc32)cc1,-8,i,i,0.13,i,i,i,i,i
Cc1ccc(S(=O)(=O)Nc2cc3c4c(c2)CCC(=O)N4CCC3)cc1,-14,i,i,/,i,i,/,/,/
CCOc1cc(/C=N/NC(=O)c2cc(-c3cccc(OC)c3)nc3ccccc23)ccc1O,-12,i,i,/,i,i,/,/,/
